Calls of active or inactive are those of the source.

Experimental findings from ChEMBL document CHEMBL1137015, “Improved, selective, human intestinal carboxylesterase inhibitors designed to modulate 7-ethyl-10-[4-(1-piperidino)-1-piperidino]carbonyloxycamptothecin (Irinotecan; CPT-11) toxicity” (J Med Chem, 2009) are described below.

The target of one assay is Acetylcholinesterase (Homo sapiens) (UniProt P22303). Briefly: Inhibition of human AchE using acetylthiocholine as substrate by spectrophotometric multiwell plate assay.
Chain of Acetylcholinesterase (Homo sapiens) (P22303 whole entry): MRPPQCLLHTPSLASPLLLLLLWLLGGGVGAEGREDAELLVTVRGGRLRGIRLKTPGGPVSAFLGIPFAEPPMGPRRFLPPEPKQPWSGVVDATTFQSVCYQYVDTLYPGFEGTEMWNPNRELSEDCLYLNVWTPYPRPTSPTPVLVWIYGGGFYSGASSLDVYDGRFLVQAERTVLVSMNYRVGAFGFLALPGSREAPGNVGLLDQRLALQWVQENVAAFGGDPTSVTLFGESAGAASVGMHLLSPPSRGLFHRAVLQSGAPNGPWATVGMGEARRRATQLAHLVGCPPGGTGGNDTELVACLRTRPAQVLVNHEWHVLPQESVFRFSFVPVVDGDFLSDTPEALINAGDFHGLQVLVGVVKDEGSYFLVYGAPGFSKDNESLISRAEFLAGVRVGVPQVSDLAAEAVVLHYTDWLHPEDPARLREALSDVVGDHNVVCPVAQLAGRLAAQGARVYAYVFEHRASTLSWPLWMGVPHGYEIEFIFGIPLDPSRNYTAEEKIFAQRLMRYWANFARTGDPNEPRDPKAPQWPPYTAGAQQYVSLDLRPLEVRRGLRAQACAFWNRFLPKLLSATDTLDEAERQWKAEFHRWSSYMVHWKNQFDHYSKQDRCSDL
In the case of `CCOc1ccc(NS(=O)(=O)c2ccc(Cl)cc2)cc1`, the outcome was inactive.
For `O=S(=O)(Nc1ccc(NS(=O)(=O)c2c(F)cccc2F)cc1)c1c(F)cccc1F`, the outcome was inactive.
Still for that read-out and setting: the value for `O=S(=O)(Nc1c(F)c(F)c(NS(=O)(=O)c2ccc(Br)cc2)c(F)c1F)c1ccc(Br)cc1` was “inactive”.
For the molecule `Cc1c(C)c(NS(=O)(=O)c2ccc(F)cc2)c(C)c(C)c1NS(=O)(=O)c1ccc(F)cc1`, the result was inactive.
On to `O=S(=O)(Nc1ccc2c(c1)Cc1cc(NS(=O)(=O)c3cc(F)c(F)c(F)c3)ccc1-2)c1cc(F)c(F)c(F)c1`, for which the result was inactive.
Regarding `O=S(=O)(Nc1ccc(NS(=O)(=O)c2cccc(F)c2)cc1)c1cccc(F)c1`, the result was inactive.
In the case of `O=S(=O)(Nc1ccc2c(c1)Cc1cc(NS(=O)(=O)c3cccc(Cl)c3)ccc1-2)c1cccc(Cl)c1`, the result was inactive.
On the same count and under the same terms, the value for `O=S(=O)(Nc1ccc(NS(=O)(=O)c2ccc(Cl)cc2)c2ccccc12)c1ccc(Cl)cc1` was “inactive”; that for `O=S(=O)(Nc1ccc(NS(=O)(=O)c2cc(Cl)ccc2Cl)cc1)c1cc(Cl)ccc1Cl` was “inactive”.
As to `O=S(=O)(Nc1ccc(NS(=O)(=O)c2ccc(F)cc2)cc1)c1ccc(F)cc1`, the result was inactive.
On the same count and under the same terms, the result for `O=S(=O)(Nc1ccc(NS(=O)(=O)c2ccc(Cl)cc2)cc1)c1ccc(Cl)cc1` reads “inactive”; that for `CS(=O)(=O)Nc1ccc(SSc2ccc(NS(C)(=O)=O)cc2)cc1`, “inactive”.
For `O=S(=O)(Nc1ccc(Oc2ccccc2)cc1)c1ccc(Br)cc1`, the outcome was inactive.

For the next assay, the target named is Cholinesterase (Homo sapiens) (UniProt P06276). Put plainly: Inhibition of human BchE using butyrylthiocholine as substrate by spectrophotometric multiwell plate assay.
Chain of Cholinesterase (Homo sapiens) (P06276 whole entry): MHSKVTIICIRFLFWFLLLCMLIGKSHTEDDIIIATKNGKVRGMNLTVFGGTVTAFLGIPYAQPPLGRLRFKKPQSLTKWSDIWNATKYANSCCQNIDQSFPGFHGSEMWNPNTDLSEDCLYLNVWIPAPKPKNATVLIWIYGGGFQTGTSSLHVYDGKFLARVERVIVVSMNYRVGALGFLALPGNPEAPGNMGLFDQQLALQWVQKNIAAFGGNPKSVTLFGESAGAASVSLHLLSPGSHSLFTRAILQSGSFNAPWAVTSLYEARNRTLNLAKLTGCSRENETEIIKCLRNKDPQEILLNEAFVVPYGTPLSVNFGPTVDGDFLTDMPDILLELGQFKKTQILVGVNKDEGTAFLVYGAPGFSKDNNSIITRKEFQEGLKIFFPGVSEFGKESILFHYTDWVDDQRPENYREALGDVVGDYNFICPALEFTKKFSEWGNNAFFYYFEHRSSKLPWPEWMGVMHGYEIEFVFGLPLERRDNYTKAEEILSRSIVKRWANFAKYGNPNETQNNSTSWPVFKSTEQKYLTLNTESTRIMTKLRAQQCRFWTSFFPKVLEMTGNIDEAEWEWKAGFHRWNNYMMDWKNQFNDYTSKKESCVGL
Take `CCOc1ccc(NS(=O)(=O)c2ccc(Cl)cc2)cc1`: the outcome was inactive.
With `O=S(=O)(Nc1ccc(NS(=O)(=O)c2c(F)cccc2F)cc1)c1c(F)cccc1F`, the outcome was inactive.
With `O=S(=O)(Nc1c(F)c(F)c(NS(=O)(=O)c2ccc(Br)cc2)c(F)c1F)c1ccc(Br)cc1`, the result was inactive.
As to `Cc1c(C)c(NS(=O)(=O)c2ccc(F)cc2)c(C)c(C)c1NS(=O)(=O)c1ccc(F)cc1`, the result was inactive.
Same read-out and setting: the result for `O=S(=O)(Nc1ccc2c(c1)Cc1cc(NS(=O)(=O)c3cc(F)c(F)c(F)c3)ccc1-2)c1cc(F)c(F)c(F)c1` reads “inactive”; that for `O=S(=O)(Nc1ccc(NS(=O)(=O)c2cccc(F)c2)cc1)c1cccc(F)c1`, “inactive”; that for `O=S(=O)(Nc1ccc2c(c1)Cc1cc(NS(=O)(=O)c3cccc(Cl)c3)ccc1-2)c1cccc(Cl)c1`, “inactive”.
Regarding `O=S(=O)(Nc1ccc(NS(=O)(=O)c2ccc(Cl)cc2)c2ccccc12)c1ccc(Cl)cc1`, the result was inactive.
As to `O=S(=O)(Nc1ccc(NS(=O)(=O)c2cc(Cl)ccc2Cl)cc1)c1cc(Cl)ccc1Cl`, the result was inactive.
As to `O=S(=O)(Nc1ccc(NS(=O)(=O)c2ccc(F)cc2)cc1)c1ccc(F)cc1`, the result was inactive.
As to `O=S(=O)(Nc1ccc(NS(=O)(=O)c2ccc(Cl)cc2)cc1)c1ccc(Cl)cc1`, the outcome was inactive.
Same read-out and setting: the result for `CS(=O)(=O)Nc1ccc(SSc2ccc(NS(C)(=O)=O)cc2)cc1` reads “inactive”.
Still for that read-out and setting: the result for `O=S(=O)(Nc1ccc(Oc2ccccc2)cc1)c1ccc(Br)cc1` reads “inactive”.

Target in the next assay: not listed separately
Put plainly: Inhibition of human intestinal CE-mediated irinotecan hydrolysis. The method in brief:
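Human intestinal CE (25 U per reaction; 1 U converts 1 nmole o-nitrophenyl acetate/min) with 20µM CPT-11 in 50mM Hepes pH7.4, inhibitor 1nM to 100µM. Incubated 37°C for 5 min, stopped with cold acidified methanol, centrifuged. SN-38 measured by reverse phase HPLC. Fractional inhibition fitted to partial inhibition equation, model chosen by Akaike's criteria, Ki from best fit.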
As usually defined, the Ki is the dissociation constant of the complex between target and ligand, obtained from inhibition or displacement. As to `CCOc1ccc(NS(=O)(=O)c2ccc(Cl)cc2)cc1`, the Ki was determined as 3220 nM. That is a single-digit micromolar value.
Molecule `O=S(=O)(Nc1ccc(NS(=O)(=O)c2c(F)cccc2F)cc1)c1c(F)cccc1F` registered a Ki of more than 100000 nM.
Still for that read-out and setting: the result for `O=S(=O)(Nc1c(F)c(F)c(NS(=O)(=O)c2ccc(Br)cc2)c(F)c1F)c1ccc(Br)cc1` reads 28 nM; that for `Cc1c(C)c(NS(=O)(=O)c2ccc(F)cc2)c(C)c(C)c1NS(=O)(=O)c1ccc(F)cc1`, more than 100000 nM.
Still for that read-out and setting: the result for `O=S(=O)(Nc1ccc2c(c1)Cc1cc(NS(=O)(=O)c3cc(F)c(F)c(F)c3)ccc1-2)c1cc(F)c(F)c(F)c1` reads 58.1 nM.
On the same count and under the same terms, the result for `O=S(=O)(Nc1ccc(NS(=O)(=O)c2cccc(F)c2)cc1)c1cccc(F)c1` reads 152 nM; that for `O=S(=O)(Nc1ccc2c(c1)Cc1cc(NS(=O)(=O)c3cccc(Cl)c3)ccc1-2)c1cccc(Cl)c1`, 52.8 nM; that for `O=S(=O)(Nc1ccc(NS(=O)(=O)c2ccc(Cl)cc2)c2ccccc12)c1ccc(Cl)cc1`, more than 100000 nM.
The molecule `O=S(=O)(Nc1ccc(NS(=O)(=O)c2ccc(F)cc2)cc1)c1ccc(F)cc1` showed a Ki of 79 nM.
Still for that read-out and setting: the value for `O=S(=O)(Nc1ccc(NS(=O)(=O)c2ccc(Cl)cc2)cc1)c1ccc(Cl)cc1` was 141 nM.
Still for that read-out and setting: the value for `CS(=O)(=O)Nc1ccc(SSc2ccc(NS(C)(=O)=O)cc2)cc1` was more than 100000 nM; that for `O=S(=O)(Nc1ccc(Oc2ccccc2)cc1)c1ccc(Br)cc1` was more than 100000 nM.

Target in the next assay: not listed separately
Put plainly: Inhibition of human intestinal CE-mediated O-nitrophenyl acetate hydrolysis by spectrophotometry. The method in brief:
(§1)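 Enzyme activity read spectrophotometrically as release of o-nitrophenol from o-nitrophenyl acetate across increasing inhibitor concentrations. Inhibitors were freshly dissolved in DMSO, typically as 10mM stocks. Fractional inhibition was plotted against inhibitor concentration and fitted to a partial-inhibition equation including Ks, α and β. Inhibition mode was chosen by Akaike's information criteria, and Ki was taken from the best-fit model.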
The molecule `CCOc1ccc(NS(=O)(=O)c2ccc(Cl)cc2)cc1` came in with a Ki of 1310 nM.
Still for that read-out and setting: the value for `O=S(=O)(Nc1ccc(NS(=O)(=O)c2c(F)cccc2F)cc1)c1c(F)cccc1F` was 5260 nM; that for `O=S(=O)(Nc1c(F)c(F)c(NS(=O)(=O)c2ccc(Br)cc2)c(F)c1F)c1ccc(Br)cc1` was 23.4 nM.
The same measure, in the same setting: the result for `Cc1c(C)c(NS(=O)(=O)c2ccc(F)cc2)c(C)c(C)c1NS(=O)(=O)c1ccc(F)cc1` reads more than 100000 nM; that for `O=S(=O)(Nc1ccc2c(c1)Cc1cc(NS(=O)(=O)c3cc(F)c(F)c(F)c3)ccc1-2)c1cc(F)c(F)c(F)c1`, 18.6 nM; that for `O=S(=O)(Nc1ccc(NS(=O)(=O)c2cccc(F)c2)cc1)c1cccc(F)c1`, 248 nM.
Molecule `O=S(=O)(Nc1ccc2c(c1)Cc1cc(NS(=O)(=O)c3cccc(Cl)c3)ccc1-2)c1cccc(Cl)c1` displayed a Ki of 13.9 nM.
As to `O=S(=O)(Nc1ccc(NS(=O)(=O)c2ccc(Cl)cc2)c2ccccc12)c1ccc(Cl)cc1`, the Ki amounted to 194 nM.
For the molecule `O=S(=O)(Nc1ccc(NS(=O)(=O)c2cc(Cl)ccc2Cl)cc1)c1cc(Cl)ccc1Cl`, the Ki worked out at 119 nM.
Same read-out and setting: the value for `O=S(=O)(Nc1ccc(NS(=O)(=O)c2ccc(F)cc2)cc1)c1ccc(F)cc1` was 355 nM.
In turn, `CS(=O)(=O)Nc1ccc(SSc2ccc(NS(C)(=O)=O)cc2)cc1` showed a Ki of 767 nM. This Ki lies about 2.2-fold higher than the previous one.
The molecule `O=S(=O)(Nc1ccc(Oc2ccccc2)cc1)c1ccc(Br)cc1` showed a Ki of 165 nM.

The target of the next assay is T1, Liver carboxylesterase 1 (Homo sapiens, UniProt P23141).
T1 sequence (P23141 whole entry): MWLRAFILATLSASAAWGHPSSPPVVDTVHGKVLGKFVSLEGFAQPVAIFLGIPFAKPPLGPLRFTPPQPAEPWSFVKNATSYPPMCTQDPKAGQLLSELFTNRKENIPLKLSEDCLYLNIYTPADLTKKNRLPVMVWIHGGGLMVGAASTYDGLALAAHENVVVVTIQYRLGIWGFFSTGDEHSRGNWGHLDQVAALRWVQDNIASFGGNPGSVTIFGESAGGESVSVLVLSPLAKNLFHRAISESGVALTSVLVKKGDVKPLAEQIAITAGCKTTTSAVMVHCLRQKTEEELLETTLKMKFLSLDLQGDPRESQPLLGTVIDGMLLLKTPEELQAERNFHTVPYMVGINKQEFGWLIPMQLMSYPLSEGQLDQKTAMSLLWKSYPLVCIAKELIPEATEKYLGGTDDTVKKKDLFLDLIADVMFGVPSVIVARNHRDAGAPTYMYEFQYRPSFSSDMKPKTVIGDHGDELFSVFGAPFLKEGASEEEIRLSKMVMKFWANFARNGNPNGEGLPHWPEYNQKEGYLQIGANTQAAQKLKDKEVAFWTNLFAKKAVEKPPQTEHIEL
Put plainly: Inhibition of human liver CE1-mediated O-nitrophenyl acetate hydrolysis by spectrophotometry. The method in brief:
as §1
`O=S(=O)(Nc1ccc(NS(=O)(=O)c2c(F)cccc2F)cc1)c1c(F)cccc1F` had a Ki of more than 100000 nM.
`O=S(=O)(Nc1c(F)c(F)c(NS(=O)(=O)c2ccc(Br)cc2)c(F)c1F)c1ccc(Br)cc1` had an inhibitory constant (Ki) of more than 100000 nM.
On the same count and under the same terms, the result for `Cc1c(C)c(NS(=O)(=O)c2ccc(F)cc2)c(C)c(C)c1NS(=O)(=O)c1ccc(F)cc1` reads more than 100000 nM; that for `O=S(=O)(Nc1ccc2c(c1)Cc1cc(NS(=O)(=O)c3cc(F)c(F)c(F)c3)ccc1-2)c1cc(F)c(F)c(F)c1`, more than 100000 nM.
Same read-out and setting: the value for `O=S(=O)(Nc1ccc(NS(=O)(=O)c2cccc(F)c2)cc1)c1cccc(F)c1` was more than 100000 nM.
Still for that read-out and setting: the result for `O=S(=O)(Nc1ccc2c(c1)Cc1cc(NS(=O)(=O)c3cccc(Cl)c3)ccc1-2)c1cccc(Cl)c1` reads more than 100000 nM; that for `O=S(=O)(Nc1ccc(NS(=O)(=O)c2cc(Cl)ccc2Cl)cc1)c1cc(Cl)ccc1Cl`, more than 100000 nM; that for `O=S(=O)(Nc1ccc(NS(=O)(=O)c2ccc(F)cc2)cc1)c1ccc(F)cc1`, more than 100000 nM.
